Compound activity deposited in PubChem BioAssay by Columbia University Molecular Screening Center.
This is one part of a sample in which hits are shown more often than they occur.
Insulin prom act: TRM-6 insulin promoter activation; TRM-6 cells (human fetal islet line), insulin promoter eGFP reporter, imaging; plate-scaled: unstimulated 0, stimulated control 100; activation, % at 2 µM; 130,000 tested, 0.81% active; AID 1296;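 active = activation at 2 µM above a set limit, confirmed on inspection of the cell images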;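 note: share of cells whose green reporter signal exceeds an intensity cutoff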
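Assay system: TRM-6 human fetal islet cells, insulin promoter–eGFP reporter; Also added: 0.75 µM tamoxifen as reporter inducer; Schedule: 15 h tamoxifen pre-treatment, 48 h compound treatment at 37 °C; Signal: fixed-cell fluorescence microscopy, eGFP plus Hoechst; Read-out: percent activation from GFP-positive cell fraction; Control set: stimulated and unstimulated wells.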
* = called active by the depositor.

SMILES	Insulin prom act
COc1ccc(NC(=O)/C(Cl)=C(/Cl)S(=O)Cc2ccccc2Cl)cn1 (stereo unspecified)	669*
O=C(O)Cn1nc(C(F)(F)F)c2c1CCCC2	-7
FC(F)(F)c1nc(-c2cccs2)ncc1-c1nnnn1-c1ccc(Cl)cc1	3
COc1ccc(C(=O)Nc2nnc(-c3cccs3)s2)cc1	-3
CCC(C(=O)NCc1cccnc1)c1ccccc1 (stereo unspecified)	440*
CCCCC1CCC(C(=O)Nc2c(C)n(C)n(-c3ccccc3)c2=O)CC1 (stereo unspecified)	121
CCNS(=O)(=O)c1ccc(NC(=O)c2ccccc2OCC)cc1	206
COCc1cc(C)nc(N2CCc3ccccc32)c1C#N	0
O=c1c2ccccc2nc2c3ccccc3c(NCCN3CCOCC3)nn12	9
COc1ccc(C(C)NC(=O)c2ccccc2)cc1 (stereo unspecified)	3
O=C(CSCc1ccc(Cl)cc1)Nc1nccs1	6
C/C(=N\Nc1ccc(C(=O)O)cc1)c1nc2ccccc2n1C	6
CCOC(=O)C1CCCN(CCC(=O)Nc2cccc(F)c2)C1 (stereo unspecified)	-9
COc1cc([N+](=O)[O-])ccc1NC(=S)Nc1cccc(C(=O)O)c1	-10
COc1ccc(OC)c(/C=N/N(C)c2ccccc2)c1	132*
Cc1ccc(NC(=O)c2cc(NC(=O)c3ccccc3C(=O)O)ccc2N2CCCCC2)cc1	6
Cc1c(NC2=CC(=O)CCC2)c(=O)n(-c2ccccc2)n1C	-5
Cc1ccc(NC(=O)c2cccc(S(C)(=O)=O)c2)cc1	0
O=C(COc1cccc(Cl)c1)Nc1ccc(N2CCOCC2)cc1	0
CCOc1ccc(OCCN2CCCCC2)cc1	-62
Cn1c(SCC(=O)NC2CCCC2)nnc1-c1ccc(S(=O)(=O)N2CCOCC2)cc1	-10
CC(=O)c1ccc(NS(=O)(=O)c2ccc(N)cc2)cc1	-6
COc1ccc(Cl)cc1NC(=O)c1ccccc1C	-3
Cc1nc(-c2ccccc2)cn(O)c1=O	-5
CCOC(=O)c1nsnc1NCCSC(=N)N	8
SMILES	Insulin prom act
Cc1noc(C)c1COc1cccc(C(=O)OCCOc2ccc(F)cc2)c1	-3
CC(C)(C)NC(=O)CSc1nnc(-c2ccncc2)o1	192
Cc1nc(NC(=O)C2CC2)sc1C	-8
CCCNC(=O)Cn1c(=O)/c(=C\c2ccc(-c3ccc([N+](=O)[O-])cc3)o2)s/c1=C\C(=O)C(C)(C)C	270*
O=C1COCCOCCOCCOCC(=O)NCCN1	3
Cn1cccc1CC(=O)N/N=C/c1cccc([N+](=O)[O-])c1	0
CCn1c(SCC(=O)Nc2ccc(S(=O)(=O)Nc3ccccn3)cc2)nnc1-c1ccncc1	569*
O/N=C/c1ccccc1Oc1ccccc1	3
CCCCP(=O)(CCCC)Cc1ccccc1O	610*
CCN(CC)S(=O)(=O)c1ccc(F)cc1	190
Cc1occc1C(=O)N1CCN(Cc2ccccc2)CC1	0
O=C(CN1C(=O)C2CC=CCC2C1=O)NC1CCCc2ccccc21 (stereo unspecified)	83*
Cc1ccc(S(=O)(=O)NNC(=O)c2cccc(O)c2)cc1	-7
CN1CCN(C(=O)CN(Cc2ccc(Cl)cc2)S(C)(=O)=O)CC1	579*
CCOC(=O)c1cc2sccc2n1CC(=O)N1CCCc2ccccc21	9
O=C(CSc1nnc(-c2ccc(Cl)cc2)n1Cc1ccco1)NCc1ccc2c(c1)OCO2	80*
CCN(Cc1cc(=O)n2cc(Cl)c(C)c(Cl)c2n1)Cc1nc2ccccc2c(=O)[nH]1	0
CN(C)c1ccc(/C=N/NC(=O)C(=O)/C=C2\NC3(CCCC3)Cc3ccccc32)cc1	-8
CCN(CC)S(=O)(=O)c1ccc(NS(=O)(=O)c2ccc(F)cc2)cc1	-7
Cc1ccc(NC(=O)c2ccc(-n3cccn3)c([N+](=O)[O-])c2)cc1C	218*
CCn1c(Cc2ccccc2)nnc1SCC(=O)Nc1ccc(OC)cc1	7
COc1ccc(C2=NOC(CNC(N)=S)C2)cc1 (stereo unspecified)	0
CCOc1ccc(-c2nc(CSCC(=O)NCCN3CCOCC3)c(C)o2)cc1	-9
Fc1ccc(Cc2nnc(-c3cccs3)o2)cc1	-62
CCCC1O[C@@H]2CC3C4CCC5=CC(=O)C=C[C@]5(C)C4C(OC(C)=O)C[C@]3(C)[C@]2(C(=O)COC(C)=O)O1 (stereo partly specified)	11
OC(CN1C2=NCCN2c2ccccc21)c1ccc(Br)cc1 (stereo unspecified)	-3
O=c1c(/C=C(\O)c2ccc(F)cc2)nc2ccccc2n1-c1ccccc1	128*
